Measured values from ChEMBL document CHEMBL1129527, “Synthesis, chromatographic resolution, and anti-human immunodeficiency virus activity of (+/-)-calanolide A and its enantiomers” (J Med Chem, 1996).

Key:
MT2 [1] = assay: Anti-HIV activity against HIV-I A17 strain in MT2 cell line; type: functional, cell-based; details: Homo sapiens
Method in brief: (§1)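 MT-2 cells in RPMI 1640 with 10% heat-inactivated FCS and 25 mM HEPES, infected at MOI ~0.03 TCID50/cell for 4 h at 37 °C, then washed. Seeded at 10^4 cells/mL. Compounds were diluted from DMSO to a top concentration of 100 µg/mL (≤0.25% DMSO), in triplicate with infected cells and duplicate with uninfected cells. MTT viability was read at day 7. EC50 protects against virus-induced killing; IC50 is cytotoxicity.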

CCRF-CEM = assay: Anti-HIV activity against HIV-I RFII strain in CEM cell line; type: functional, cell-based; details: Homo sapiens
Method in brief: (§2)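 CEM-SS cells in RPMI 1640 with 10% heat-inactivated FCS, infected at ~0.12 TCID50/cell for 4 h at 37 °C, washed, and seeded at 10^4 cells/mL. Drug dilutions from DMSO went up to 100 µg/mL, in triplicate on infected wells and duplicate on uninfected wells. MTT viability was measured after 6 days.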

MT2 [2] = assay: Anti-HIV activity against HIV-I IIIB strain in MT2 cell line; type: functional, cell-based; details: Homo sapiens; method in brief: as §1
MT2 [3] = assay: (§3) Anti-HIV activity against HIV-I H112-2 strain in MT2 cell line; type: functional, cell-based; details: Homo sapiens; method in brief: as §1
[4] = target: DNA-directed RNA polymerase subunit beta (Escherichia coli K-12, UniProt P0A8V2); assay: Inhibitory activity against RNA polymerase; IA=inactive
Sequence of DNA-directed RNA polymerase subunit beta (P0A8V2 whole entry): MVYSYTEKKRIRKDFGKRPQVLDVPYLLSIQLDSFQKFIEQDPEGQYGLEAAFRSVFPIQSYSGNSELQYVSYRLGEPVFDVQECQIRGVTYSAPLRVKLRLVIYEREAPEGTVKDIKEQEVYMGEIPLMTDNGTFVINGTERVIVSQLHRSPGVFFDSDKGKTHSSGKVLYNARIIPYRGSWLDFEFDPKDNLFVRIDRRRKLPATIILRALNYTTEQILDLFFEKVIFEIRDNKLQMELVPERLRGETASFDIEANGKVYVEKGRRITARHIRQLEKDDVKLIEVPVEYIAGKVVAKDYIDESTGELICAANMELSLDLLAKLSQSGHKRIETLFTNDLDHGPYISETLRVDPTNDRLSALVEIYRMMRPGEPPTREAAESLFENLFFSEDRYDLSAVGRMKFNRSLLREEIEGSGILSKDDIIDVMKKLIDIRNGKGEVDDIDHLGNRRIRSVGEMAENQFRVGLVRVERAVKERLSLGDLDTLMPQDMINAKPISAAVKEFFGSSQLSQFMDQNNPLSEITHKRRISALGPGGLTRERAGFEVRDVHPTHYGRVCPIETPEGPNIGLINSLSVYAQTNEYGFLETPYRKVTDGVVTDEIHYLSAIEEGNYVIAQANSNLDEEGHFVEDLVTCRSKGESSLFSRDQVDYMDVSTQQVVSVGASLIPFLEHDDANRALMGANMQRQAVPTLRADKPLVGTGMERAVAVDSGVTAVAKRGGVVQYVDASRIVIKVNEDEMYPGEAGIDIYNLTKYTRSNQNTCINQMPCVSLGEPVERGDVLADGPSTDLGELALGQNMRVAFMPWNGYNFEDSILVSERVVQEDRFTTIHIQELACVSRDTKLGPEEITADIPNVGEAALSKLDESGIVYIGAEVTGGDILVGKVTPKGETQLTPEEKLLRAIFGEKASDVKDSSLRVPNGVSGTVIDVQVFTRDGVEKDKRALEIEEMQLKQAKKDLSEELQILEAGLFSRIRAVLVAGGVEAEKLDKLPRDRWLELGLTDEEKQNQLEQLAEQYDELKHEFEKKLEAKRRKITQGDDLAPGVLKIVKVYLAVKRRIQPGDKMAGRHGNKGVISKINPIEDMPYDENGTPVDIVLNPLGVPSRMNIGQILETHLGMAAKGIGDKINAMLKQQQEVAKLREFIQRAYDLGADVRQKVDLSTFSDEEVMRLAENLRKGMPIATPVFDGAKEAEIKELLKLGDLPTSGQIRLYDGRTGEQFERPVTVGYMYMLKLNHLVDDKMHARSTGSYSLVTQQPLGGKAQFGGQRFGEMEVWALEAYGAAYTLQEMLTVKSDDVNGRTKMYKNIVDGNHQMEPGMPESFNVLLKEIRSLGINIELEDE
Method in brief: (§4)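 RNA polymerase (0.5 unit) in Tris·HCl with 150 mM KCl, 10 mM MgCl2, 0.1 mM DTT, and BSA. Template was 41 µM native calf thymus DNA, with 80 µM each ATP, CTP and GTP, plus [3H]UTP. Compounds in DMSO were prescreened at 200 µg/mL. […] Percent inhibition = (1 − test/DMSO control) × 100.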

Nucleic Acid [5] = assay: Inhibitory activity against DNA polymerase alpha; IA=inactive; type: nucleic-acid assay
Method in brief: (§5)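 Polymerase α or β (0.5 unit) in Tris·HCl with 5 mM KCl, 10 mM MgCl2, 1.5 mM DTT, BSA, and 12% glycerol. Template was 41 µM activated calf thymus DNA, with 80 µM each dATP, dCTP, dGTP and ATP, plus [3H]TTP. Compound was added in DMSO, duplicate wells, 37 °C. Incorporation was counted by scintillation. IC50 came from 10-point half-log dose–response curves.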

Nucleic Acid [6] = assay: Inhibitory activity against DNA polymerase beta; type: nucleic-acid assay; method in brief: as §5
MT2 [7] = assay: (§6) Anti-HIV activity against HIV-I G910-6 strain in MT2 cell line; type: functional, cell-based; details: Homo sapiens; method in brief: as §1
[8] = tested on: Avian myeloblastosis virus; assay: Inhibitory activity against Avian Myeloblastosis Virus Reverse Transcriptase (AMV RT); IA=inactive; type: functional
[9] = target: DNA-directed RNA polymerase subunit beta (Escherichia coli K-12) (UniProt P0A8V2); assay: Percent inhibition against RNA polymerase at dose 200 ug/mL; method in brief: as §4
Sequence of DNA-directed RNA polymerase subunit beta (Escherichia coli K-12) (P0A8V2 whole entry, looked up): as the sequence (P0A8V2 whole entry) above

[10] = tested on: Avian myeloblastosis virus; assay: Percent inhibition against Avian Myeloblastosis Virus Reverse Transcriptase (AMV RT) at dose 200 ug/mL; type: functional
[11] = Therapeutic index is the ratio between IC50/EC50 of HIV-I IIIB strain in MT2 cell line; type: cell-based; details: human, MT2 cells infected with HIV-1 IIIB strain; read-out: TI; method in brief: as §1
[12] = Therapeutic index is the ratio between IC50/EC50 of HIV-I H112-2 strain in MT2 cell line; type: cell-based; details: human, MT2 cells infected with HIV-1 H112-2 strain; read-out: TI; method in brief: as §1
[13] = Therapeutic index is the ratio between IC50/EC50 of HIV-I G910-6 strain in MT2 cell line; type: cell-based; details: human, MT2 cells infected with HIV-1 G910-6 strain; read-out: TI; method in brief: as §1
[14] = Therapeutic index is the ratio between IC50/EC50 of HIV-I RFII strain in CEM cell line; type: cell-based, CCRF-CEM; details: human, CEM cells infected with HIV-1 RFII strain; read-out: TI; method in brief: as §2
[15] = Therapeutic index is the ratio between IC50/EC50 of HIV-I A17 strain in MT2 cell line; type: cell-based; details: human, MT2 cells infected with HIV-1 A17 strain; read-out: TI; method in brief: as §1
MT2 [16] = assay: as §6; type: functional; details: Homo sapiens; method in brief: as §1
MT2 [17] = assay: as §3; type: functional; details: Homo sapiens; method in brief: as §1
[18] = tested on: Avian myeloblastosis virus; assay: Inhibitory activity against Avian Myeloblastosis Virus Reverse Transcriptase (AMV RT); inactive; type: functional

| Compound | EC50 (MT2 [1]) | EC50 (CCRF-CEM) | EC50 (MT2 [2]) | EC50 (MT2 [3]) | IC50 [4] | IC50 (Nucleic Acid [5]) | IC50 (Nucleic Acid [6]) | EC50 (MT2 [7]) | IC50 [8] | inhibition [9] | IC50 [18] | inhibition at 200 µg/mL [10] | selectivity ratio [11] | selectivity ratio [12] | selectivity ratio [13] | selectivity ratio [14] | selectivity ratio [15] | IC25 (MT2 [16]) | IC25 (MT2 [17]) |
| --- | --- | --- | --- | --- | --- | --- | --- | --- | --- | --- | --- | --- | --- | --- | --- | --- | --- | --- | --- |
| CCCc1cc(=O)oc2c3c(c4c(c12)OC(C)(C)C=C4)O[C@@H](C)C(C)[C@@H]3O (mixture of isomers) | 297 nM | 486 nM | 108 nM | 135 nM | Not Active | Not Active | 279 µM | 108 nM | Not Active | 27.8% | – | 13.3% | – | – | – | – | – | – | – |
| Nc1ccn([C@H]2CC[C@@H](CO)O2)c(=O)n1 [ZALCITABINE] | 331 nM | 189 nM | 900 nM | 1560 nM | – | – | – | 994 nM | – | – | – | – | 93 | 166 | 213 | 250 | 408 | – | – |
| Cc1cn([C@H]2C[C@H](N=[N+]=[N-])[C@@H](CO)O2)c(=O)[nH]c1=O [ZIDOVUDINE] | 14 nM | 23 nM | 29 nM | 37 nM | – | – | – | – | – | – | – | – | 1780 | 3240 | – | 13100 | 5960 | – | – |

Now from value to molecule, other results behind:

| EC50 (MT2 [1]) | EC50 (CCRF-CEM) | EC50 (MT2 [2]) | EC50 (MT2 [3]) | IC50 [4] | IC50 (Nucleic Acid [5]) | IC50 (Nucleic Acid [6]) | EC50 (MT2 [7]) | IC50 [8] | inhibition [9] | IC50 [18] | Compound | inhibition at 200 µg/mL [10] | selectivity ratio [11] | selectivity ratio [12] | selectivity ratio [13] | selectivity ratio [14] | selectivity ratio [15] | IC25 (MT2 [16]) | IC25 (MT2 [17]) |
| --- | --- | --- | --- | --- | --- | --- | --- | --- | --- | --- | --- | --- | --- | --- | --- | --- | --- | --- | --- |
| – | – | – | – | Not Active | Not Active | 214 µM | – | Not Active | 12.1% | – | CCCc1cc(=O)oc2c3c(c4c(c12)OC(C)(C)C=C4)O[C@@H](C)[C@H](C)[C@@H]3O [COSTATOLIDE] | 16.8% | – | – | – | – | – | 3.97 µM | 4.05 µM |
| 427 nM | 267 nM | 53 nM | 107 nM | Not Active | Not Active | 205 µM | 27 nM | – | 16% | Not Active | CCCc1cc(=O)oc2c3c(c4c(c12)OC(C)(C)C=C4)O[C@H](C)[C@@H](C)[C@@H]3O [CALANOLIDE A] | 20.6% | – | – | – | – | – | – | – |
